Calls of active or inactive are those of the source. The rule behind the calls is not given here.
Tests used:
Mus musculus [1] = experiment: Immunostimulatory activity in C57BL/6 mouse assessed as induction of Th1 cytokine-biased response by measuring IFN-gamma/IL-6 ratio at 100 ug/kg, ip measured after 24 hrs by ELISA; format: functional; settings: in the assay text read “IFN-gamma/IL-4 ratio” for “IFN-gamma/IL-6 ratio”
In short: (§1)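 Female C57BL/6 mice given glycolipid ip at 100 µg/kg (DMSO stock diluted in PBS). Serum IFN-γ and IL-4 measured by ELISA at several time points up to 24 h, 3 mice per group tested individually. Th1 bias expressed as IFN-γ/IL-4 ratio and as area-under-curve ratio of IFN-γ/IL-4 release.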

Splenocyte [2] = experiment: Induction of cell proliferation in C57BL/6 mouse splenocytes at 1 uM incubated for 48 hrs by MTT assay; format: functional, cell-based
In short: (§2)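 Female C57BL/6 splenocytes, strained and RBC-lysed, plated at 1×10^5/well in RPMI 1640 with 10% FBS and 1% penicillin-streptomycin, treated 48 h at 37 °C at 1, 0.1 and 0.01 µM. MTT (5 mg/mL) added for 4 h, formazan dissolved in DMSO, OD read at 570 nm. Viability given as % of medium-only control cells.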

[3] = molecular target: T1, Antigen-presenting glycoprotein CD1d (Mus musculus) (UniProt P11609+P11610); experiment: Binding affinity to CD1d in C57BL/6 mouse splenocytes assessed as iNKT-cell stimulating activity by measuring IFN-gamma/IL-4 ratio at 0.01 uM incubated for 48 hrs by ELISA; format: cell-based; settings: in the assay text read “IFN-gamma/IL-4 ratio” for “IFN-gamma/IL-6 ratio”
In short: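 Splenocytes prepared and cultured as for the cytokine assay (1×10^5/well, RPMI 1640 with 10% FBS, 48 h, 37 °C). IFN-γ and IL-4 determined by ELISA at 0.01 µM glycolipid and expressed as the relative proportion (IFN-γ/IL-4 ratio).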

[4] = molecular target: T1, Antigen-presenting glycoprotein CD1d (Mus musculus); experiment: Binding affinity to CD1d in C57BL/6 mouse splenocytes assessed as iNKT cell stimulating activity by measuring induction of Th2-cytokine, IL-4 production incubated for 48 hrs by ELISA; format: cell-based
In short: (§3)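 Spleens from female C57BL/6 mice passed through a 100 µM strainer, RBC-lysed (ammonium chloride/KHCO3/EDTA buffer, pH 7.2, 5 min, 4 °C), PBS-washed. Splenocytes at 1×10^5/well in RPMI 1640 with 10% FBS and 1% penicillin-streptomycin, exposed to glycolipid at three concentrations (0.01-1 µM) for 48 h at 37 °C. IFN-γ and IL-4 in supernatant measured by ELISA (pg/mL); α-GalCer positive control.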

[5] = molecular target: T1, Antigen-presenting glycoprotein CD1d (Mus musculus); experiment: Binding affinity to CD1d in C57BL/6 mouse splenocytes assessed as iNKT cell stimulating activity by measuring maximal induction of Th1-cytokine, IFN-gamma production at 1 uM incubated for 48 hrs by ELISA; format: cell-based; in short: as §3
[6] = molecular target: T1, Antigen-presenting glycoprotein CD1d (Mus musculus); experiment: Binding affinity to CD1d in C57BL/6 mouse splenocytes assessed as iNKT cell stimulating activity by measuring maximal induction of Th2-cytokine, IL-4 production at 1 uM incubated for 48 hrs by ELISA; format: cell-based; in short: as §3
Splenocyte [7] = experiment: Cytotoxicity against C57BL/6 mouse splenocytes assessed as reduction in cell viability at 0.01 to 1 uM incubated for 48 hrs by MTT assay; format: cell-based; in short: as §2
Mus musculus [8] = experiment: Immunostimulatory activity in C57BL/6 mouse assessed as IFN-gamma level in serum at 100 ug/kg, ip measured after 24 hrs by ELISA; format: functional
In short: (§4)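 Female C57BL/6 mice, 7-8 weeks, 25-28 g, SPF housing. Glycolipid 1 mg/mL DMSO stock diluted in PBS, given ip at 100 µg/kg. Serum taken at several time points after injection and IFN-γ and IL-4 measured by ELISA; 3 mice per group, each serum tested individually.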

Splenocyte [9] = experiment: Induction of cell proliferation in C57BL/6 mouse splenocytes incubated for 48 hrs by MTT assay; format: functional, cell-based; in short: as §2
Mus musculus [10] = experiment: Immunostimulatory activity in C57BL/6 mouse assessed as increase in IL-4 level in serum at 100 ug/kg, ip measured after 3 hrs by ELISA; format: functional, organism-based; in short: as §4
[11] = molecular target: T1, Antigen-presenting glycoprotein CD1d (Mus musculus); experiment: Binding affinity to CD1d in C57BL/6 mouse splenocytes assessed as iNKT cell stimulating activity by measuring induction of Th1-cytokine, IFN-gamma production incubated for 48 hrs by ELISA; format: cell-based; in short: as §3
Mus musculus [12] = experiment: Immunostimulatory activity in C57BL/6 mouse assessed as increase in IFN-gamma level in serum at 100 ug/kg, ip measured after 6 to 24 hrs by ELISA; format: functional, organism-based; in short: as §4
Mus musculus [13] = experiment: Immunostimulatory activity in C57BL/6 mouse assessed as induction of Th1 cytokine-biased response by measuring AUC ratio of IFN-gamma/IL-4 cytokine release at 100 ug/kg, ip measured after 24 hrs by ELISA; format: functional; in short: as §1
Mus musculus [14] = experiment: Immunostimulatory activity in C57BL/6 mouse assessed as increase in IL-4 level in serum at 100 ug/kg, ip measured after 6 hrs by ELISA; format: functional, organism-based; in short: as §4
Mus musculus [15] = experiment: Immunostimulatory activity in C57BL/6 mouse assessed as induction of Th1 cytokine-biased response by measuring IFN-gamma/IL-4 ratio at 100 ug/kg, ip measured after 24 hrs by ELISA

Structure (SMILES)	Ratio (Mus musculus [1])	Activity (Splenocyte [2])	Ratio [3]	Activity [4]	Activity [5]	Activity [6]	Activity (Splenocyte [7])	Activity (Mus musculus [8])	Activity (Splenocyte [9])	Activity (Mus musculus [10])	Activity [11]	Activity (Mus musculus [12])	Ratio (Mus musculus [13])	Activity (Mus musculus [14])	Ratio (Mus musculus [15])
CCCCCCCCCCCCCCCCCCCCCCCCCC(=O)N[C@@H](CO[C@H]1O[C@H](Cn2cc(C(=O)N[C@@H](CO)C(=O)OC)nn2)[C@H](O)[C@H](O)[C@H]1O)[C@H](O)[C@H](O)CCCCCCCCCCCCCC	1.8	Active	1.7	Dose-dependent effect	Active	Active	Non-Toxic	4755 pg/mL	Dose-dependent effect	Active	Dose-dependent effect	Active			
CCCCCCCCCCCCCCCCCCCCCCCCCC(=O)N[C@@H](CO[C@H]1O[C@H](Cn2cc(C(=O)N[C@@H](Cc3ccccc3)C(=O)OC)nn2)[C@H](O)[C@H](O)[C@H]1O)[C@H](O)[C@H](O)CCCCCCCCCCCCCC		Active	3.3	Dose-dependent effect	Active	Active	Non-Toxic	Active	Dose-dependent effect	Active	Dose-dependent effect	Active			
CCCCCCCCCCCCCCCCCCCCCCCCCC(=O)N[C@@H](CO[C@H]1O[C@H](CO)[C@H](O)[C@H](O)[C@H]1O)[C@H](O)[C@H](O)CCCCCCCCCCCCCC [RGI-7000]	2.5			Dose-dependent effect	Active	Active		2925 pg/mL		Active	Dose-dependent effect	Active	13.2		
CCCCCCCCCCCCCCCCCCCCCCCCCC(=O)N[C@@H](CO[C@H]1O[C@H](Cn2cc(C(=O)NCC(=O)OC)nn2)[C@H](O)[C@H](O)[C@H]1O)[C@H](O)[C@H](O)CCCCCCCCCCCCCC		Active	2.1	Dose-dependent effect	Active	Active	Non-Toxic	Active	Dose-dependent effect	Active	Dose-dependent effect	Active			
CCCCCCCCCCCCCCCCCCCCCCCCCC(=O)N[C@@H](CO[C@H]1O[C@H](Cn2cc(C(=O)N[C@@H](CCCCN)C(=O)OC)nn2)[C@H](O)[C@H](O)[C@H]1O)[C@H](O)[C@H](O)CCCCCCCCCCCCCC		Active	4.9	Dose-dependent effect	Active	Active	Non-Toxic	3886 pg/mL	Dose-dependent effect		Dose-dependent effect		23.6	Active	5.6
